Read-outs that look alike come from different tables or passages of the source.
What was measured:
Assay in all cases: spectrophotometric ring-cleavage assay, non-linear Michaelis-Menten fit
EXDO-Dbt_s207 = type: biochemical; conditions: read-out: Km (μM) ^b, partially purified enzyme
EXDO-K2_s162 = type: biochemical; conditions: read-out: Km (μM) ^b; 50 mM K/Na-phosphate pH 8.0, air-saturated; partially purified enzyme
Summary of the method: (§1)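 Enzyme came from E. coli EPI300-T1R fosmid clones grown at 37°C in LB with 0.01% L-arabinose and 25 μg ml−1 chloramphenicol, harvested in late exponential phase. Extracts were partially purified by anion exchange chromatography. Ring-cleavage product was followed spectrophotometrically in 50 mM air-saturated K/Na-phosphate pH 8.0 (catechol ε375, 3-methylcatechol ε388, 2,3-dihydroxybiphenyl ε434). Km was obtained from initial velocities over 1–100 μM substrate by non-linear Michaelis–Menten regression.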

EXDO-D_s45 = type: biochemical, uncultured bacterium; conditions: read-out: Km (μM) ^b; 50 mM K/Na-phosphate pH 8.0, air-saturated; partially purified enzyme
Summary of the method: as §1

EXDO-K2_s3 = type: biochemical; conditions: read-out: Km (μM) ^b; 50 mM K/Na-phosphate pH 8.0, air-saturated; partially purified enzyme
Summary of the method: as §1

EXDO-D_s4 = type: biochemical, uncultured bacterium; conditions: read-out: Km (μM) ^b; 50 mM K/Na-phosphate pH 8.0, air-saturated; partially purified enzyme
Summary of the method: as §1

EXDO-K2_s7 = type: biochemical; conditions: read-out: Km (μM) ^b; 50 mM K/Na-phosphate pH 8.0, air-saturated; partially purified enzyme
Summary of the method: as §1

EXDO-K2_s129 = type: biochemical; conditions: read-out: Km (μM) ^b; 50 mM K/Na-phosphate pH 8.0, air-saturated; partially purified enzyme
Summary of the method: as §1

EXDO-D_s151 = type: biochemical, uncultured bacterium; conditions: read-out: Km (μM) ^b; 50 mM K/Na-phosphate pH 8.0, air-saturated; partially purified enzyme
Summary of the method: as §1

[1] = 50 mM K/Na-phosphate pH 8.0, air-saturated

Q: `Oc1ccc2ccccc2c1O` [1,2-dihydroxynaphthalene] was tested. Which Km (EXDO-Dbt_s207; 50 mM acetic acid/NaOH pH 5.5, air-saturated) did it give?
A: 11.6 ± 1.4 µM

Q: `Oc1cccc(-c2ccccc2)c1O` [2,3-dihydroxybiphenyl] was tested. Which Km (EXDO-K2_s162) did it give?
A: 1 ± 0.1 µM

Q: And the Km (EXDO-D_s45)?
A: 0.61 ± 0.08 µM

Q: And the Km (EXDO-K2_s3)?
A: 2.1 ± 0.2 µM

Q: What about the Km (EXDO-D_s4) of the same compound?
A: 3.7 ± 0.6 µM

Q: And the Km (EXDO-K2_s7)?
A: 0.84 ± 0.08 µM

Q: What about the Km (EXDO-K2_s129) of the same compound?
A: 2.1 ± 0.2 µM

Q: And the Km (EXDO-Dbt_s207; [1])?
A: 4.2 ± 0.7 µM

Q: How did the Km (EXDO-K2_s162) turn out when `Cc1cccc(O)c1O` [3-methylcatechol] was run?
A: 4.3 ± 0.7 µM

Q: What about the Km (EXDO-D_s45) of the same compound?
A: 0.27 ± 0.1 µM

Q: What about the Km (EXDO-K2_s3) of the same compound?
A: 4.5 ± 0.6 µM

Q: What about the Km (EXDO-D_s4) of the same compound?
A: 1.8 ± 0.3 µM

Q: And the Km (EXDO-K2_s7)?
A: 4.6 ± 0.4 µM

Q: And the Km (EXDO-K2_s129)?
A: 9.3 ± 1.1 µM

Q: What about the Km (EXDO-D_s151) of the same compound?
A: 3.5 ± 1.5 µM

Q: And the Km (EXDO-Dbt_s207; [1])?
A: 13.6 ± 1.9 µM

Q: `Oc1ccccc1O` [catechol] was tested. Which Km (EXDO-D_s45) did it give?
A: 0.27 ± 0.03 µM

Q: And the Km (EXDO-D_s4)?
A: 1.4 ± 0.2 µM

Q: What about the Km (EXDO-D_s151) of the same compound?
A: 1.1 ± 0.2 µM

Q: What about the Km (EXDO-Dbt_s207; [1]) of the same compound?
A: 35 ± 5 µM

Source: paper PMC2784041 (Environmental Microbiology, 2009)
